A short description of experiment [1]: inhibitors of TNFa-induced NFkB p65 translocation, primary screen, imaging, HUVEC, MLSMR starter and 10KST1 sets (AID 438;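 active = inhibition above 20% together with a positive visual image hit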;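 note: compound added about 3h40 before a 20 min TNFalpha stimulation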;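 for inhibition: signal is the nuclear over cytoplasmic p65 intensity ratio per well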). To be noted: HUVEC TNFa-induced p65 nuclear translocation; cell count: measured here: nuclei count (cytotoxicity indicator), at 2.08 µM; inhibition: at 2 µM, stronger effect = higher value, 0% TNFa-plus-vehicle, 100% no-TNFa wells.
The nature of experiment [2]: inhibitors of mutant huntingtin aggregation, primary screen, imaging, exon1htt(103Q)mCFP cells, high-content imaging (AID 483;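 active = visual image review flags a hit and inhibition of aggregation exceeds 20%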;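 note: compound exposure lasted 3 days before fixation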;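 for nuclei count: percent of the per-plate median nuclei count of sample wells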). To be noted: exon1htt(103Q)mCFP cell line, aggregate imaging, at 2 µM; inhibition of aggregation: stronger effect = higher value; nuclei count: measured here: cell count, toxicity.
Experiment [3] in a line: inhibitors of E-selectin induction by TNFa, primary screen, imaging, HUVEC, immunofluorescence, MLSMR starter and 10KST1 sets (AID 487;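 active = visually confirmed hit in the image check and inhibition above 20%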;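 for inhibition: signal is fraction of cell area covered by stained E-selectin grains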;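 for nuclei count: 100% = median nuclei count of all wells on the same plate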). To be noted: HUVEC TNFalpha-induced E-selectin immunofluorescence imaging, at 2 µM; inhibition: stronger effect = higher value; nuclei count: measured here: cell number, toxicity.
In experiment [4] the target is Voltage-gated potassium channel subunit beta-2 (Rattus norvegicus) (UniProt P62483). The experiment in a line: KvBeta enzyme negative modulators, primary screen, biochemical, NADPH fluorescence (AID 622;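 active = fluorescence slope higher than the sample average by over 3 SD, cut at about -0.22 in these data, passing the limit was not always enough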;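 note: slope of raw intensity against log time taken from 70 to 1610 s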). To be noted: recombinant KvBeta, 4-cyanobenzaldehyde reduction, at 10 µM, stronger effect = higher value.
Experiment [5] has the same target. The experiment in a line: KvBeta positive modulators, primary screen, biochemical, NADPH fluorescence (AID 623;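 active = NADPH fluorescence slope more negative than the mean of all samples by about 3 SD, 99.7% confidence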;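 note: fluorescence intensity change per second fitted from 20 to 320 s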). Particulars: Recombinant KvBeta, NADPH fluorescence decrease slope, 10 min; at 10 µM; stronger effect = lower value.
For experiment [6], the target named is Muscarinic acetylcholine receptor M4 (Homo sapiens) (UniProt P08173). The experiment in a line: compounds altering M4/GIRK thallium flux, either direction, primary screen, M4 allosteric agonist project, cell-based, HEK293 M4/GIRK, BTC-AM (AID 625;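 active = fluorescence slope after compound addition differing from the mean of all tested samples at 99.7% confidence, mostly higher but some lower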;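 note: thallium influx through GIRK channels coupled to M4 in HEK293 cells with BTC-AM dye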). Particulars: at 10 µM, actives lie on both sides. A digest of the protocol:
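Material: M4/GIRK1/GIRK2 stable HEK293 cell line. Medium: pH 7.3 thallium assay buffer. Dosing: single compound concentration, 10 µM final. Schedule: 1 h dye loading, 2 min kinetic read. Measured by: kinetic fluorescence with BTC-AM dye. Read-out: post-addition slope, 15–24 s, of baseline-normalized fluorescence. Benchmarks: carbachol and DMSO controls.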

A short description of experiment [7]: inhibitors of Sendai virus-induced IRF3 signaling, primary screen, TLR/RLR signaling modifier project, cell-based, Sendai virus stimulus, luciferase, 10K MLSCN set (AID 602276).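 Note: firefly luciferase from ISG56 promoter only with Renilla not read in this screen; 0% = Sendai virus plus DMSO and 100% = medium plus DMSO without virus.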 To be noted: HEK293 RL24 IRF3 luciferase reporter, at 10 µM, stronger effect = higher value. Background: A reporter such as luciferase makes a cellular process visible.
Experiment [8] can be described thus: inhibitors of poly I:C-induced TLR3 signaling, primary screen, cell-based, poly I:C stimulus, luciferase, 10K MLSCN set (AID 602277;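 active = inhibition of the reporter signal at or above 50%; inactive = inhibition below 50%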). Particulars: HEK293-TLR3 RL24 IRF3 luciferase reporter, at 10 µM, stronger effect = higher value.

Activity calls are given as the source filed them.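 Rule for the calls, unless noted: active = inhibition at or above 50% at 10 µM; inactive = inhibition below 50%.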

The record followed here is PubChem BioAssay.

What is called inhibition is the drop in the measured response relative to a control, in per cent.

Voltage-gated potassium channel subunit beta-2 (Rattus norvegicus), sequence (P62483 whole entry, looked up): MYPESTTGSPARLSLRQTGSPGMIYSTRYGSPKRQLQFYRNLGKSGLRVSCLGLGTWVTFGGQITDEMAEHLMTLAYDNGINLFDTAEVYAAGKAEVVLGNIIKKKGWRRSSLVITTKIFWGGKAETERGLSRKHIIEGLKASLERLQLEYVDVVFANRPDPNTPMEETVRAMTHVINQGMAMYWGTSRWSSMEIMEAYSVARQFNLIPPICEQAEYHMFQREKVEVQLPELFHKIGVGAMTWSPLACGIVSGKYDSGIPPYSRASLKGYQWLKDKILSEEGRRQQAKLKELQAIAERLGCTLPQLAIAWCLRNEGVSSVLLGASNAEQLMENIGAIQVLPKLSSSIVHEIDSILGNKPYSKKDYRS
Muscarinic acetylcholine receptor M4 (Homo sapiens), sequence (P08173 whole entry, looked up): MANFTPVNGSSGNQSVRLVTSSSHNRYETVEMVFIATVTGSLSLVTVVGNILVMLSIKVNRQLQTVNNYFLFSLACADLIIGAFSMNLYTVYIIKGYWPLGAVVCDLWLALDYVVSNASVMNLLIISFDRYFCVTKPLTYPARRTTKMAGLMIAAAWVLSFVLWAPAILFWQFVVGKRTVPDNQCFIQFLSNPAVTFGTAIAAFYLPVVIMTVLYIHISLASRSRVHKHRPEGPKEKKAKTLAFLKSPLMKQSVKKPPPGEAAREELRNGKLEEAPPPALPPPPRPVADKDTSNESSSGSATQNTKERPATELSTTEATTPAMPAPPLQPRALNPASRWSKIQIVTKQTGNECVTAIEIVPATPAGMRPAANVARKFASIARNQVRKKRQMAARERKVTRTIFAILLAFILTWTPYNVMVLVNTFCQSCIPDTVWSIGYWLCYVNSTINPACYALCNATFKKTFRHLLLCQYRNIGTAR

For `CC1C(O)=C(c2nc3ccccc3[nH]2)C(=N)N1c1ccccc1` (centres undefined), in experiment [1], the cell count came out at 331. Besides, the inhibition in experiment [1] was 2.2% (inactive); in experiment [3], -1.7% (inactive); in experiment [7] it was -3.95% (inactive); in experiment [8] it was -41% (inactive). Also, in experiment [2], the inhibition of aggregation was -12.9% (inactive). The nuclei count in experiment [2] amounted to 103%; in experiment [3], 104%. The fluorescence slope in experiment [4] was -0.482 (inactive); in experiment [6] it was 0.00621 (inactive). The NADPH fluorescence slope in experiment [5] was -2.5e-05 (inactive).

Regarding `O=c1cc(-c2ccc(Cl)cc2)[nH][nH]1`, in experiment [1], the cell count is 523. Moreover, the inhibition is -2.4% (inactive) in experiment [1], 54.7% (inactive) in experiment [3], 15.8% (inactive) in experiment [7] and -16.8% (inactive) in experiment [8]. In addition, the inhibition of aggregation in experiment [2] is 10.1% (inactive). Moreover, the nuclei count in experiment [2] came to 104%; in experiment [3], 47.1%. Moreover, the values for the fluorescence slope in experiment [4] and in experiment [6] were -0.27 (inactive) and 0.00862 (inactive), respectively. Also, in experiment [5], the NADPH fluorescence slope is -4.3e-05 (inactive).

Turning to `CN(C)c1cccc(N=C2C=C(N3CCOCC3)CC(C)(C)C2)c1`, the cell count in experiment [1] is 473. For the same molecule, the inhibition in experiment [1] was 2.4% (inactive); in experiment [3], -54.6% (inactive); in experiment [7], -0.858% (inactive); in experiment [8], 16.5% (inactive). In addition, the inhibition of aggregation in experiment [2] is 8.4% (inactive). Further, the nuclei count in experiment [2] is 86.3%; in experiment [3] it was 116%. Besides, the fluorescence slope in experiment [4] is -0.55 (inactive); in experiment [6] it was 0.00498 (inactive). Also, the NADPH fluorescence slope in experiment [5] was -1.9e-05 (inactive).

As to `COc1ccc(C(CNC(=O)CN2C(=O)NC3(CC(C)CC(C)(C)C3)C2=O)N2CCOCC2)cc1` (centres undefined), the cell count in experiment [1] is 427. Moreover, the inhibition in experiment [1] is 8.4% (inactive); in experiment [3] it was -57% (inactive); in experiment [7], -2.17% (inactive); in experiment [8], -5.07% (inactive). Also, in experiment [2], the inhibition of aggregation was 13.7% (inactive). Also, the nuclei count in experiment [2] worked out at 97.7%; in experiment [3], 115%. Besides, the fluorescence slope is -0.413 (inactive) in experiment [4] and 0.00559 (inactive) in experiment [6]. For the same molecule, the NADPH fluorescence slope in experiment [5] was 3.8e-05 (inactive).

As to `CCn1c2ccccc2c2cc(NC(=O)Cc3ccc(S(=O)(=O)N4CCOCC4)s3)ccc21`, the cell count in experiment [1] came out at 343. In addition, the inhibition is -0.2% (inactive) in experiment [1], -10.9% (inactive) in experiment [3], 25.9% (inactive) in experiment [7] and 26.4% (inactive) in experiment [8]. Besides, the inhibition of aggregation in experiment [2] was 29.4% (inactive). Moreover, the nuclei count in experiment [2] is 115%; in experiment [3], 109%. Moreover, the fluorescence slope in experiment [4] is -0.502 (inactive); in experiment [6], 0.00333 (inactive). Besides, in experiment [5], the NADPH fluorescence slope is 1e-05 (inactive).

Consider `COC(=O)c1[nH]c2ccccc2c1NS(=O)(=O)c1ccc(OC)cc1OC`, for which the cell count in experiment [1] came out at 655. Also, the inhibition was -11.9% (inactive) in experiment [1], -72% (inactive) in experiment [3], 19.9% (inactive) in experiment [7] and 37.3% (inactive) in experiment [8]. Further, the inhibition of aggregation in experiment [2] is 13% (inactive). Further, the nuclei count in experiment [2] came out at 103%; in experiment [3], 118%. Also, the fluorescence slope is -0.524 (inactive) in experiment [4] and 0.00563 (inactive) in experiment [6]. Further, the NADPH fluorescence slope in experiment [5] was -0.000111 (inactive).

For `CCc1nc(N[C@@H](Cc2c[nH]c3ccccc23)C(=O)O)c2oc3ccccc3c2n1`, the cell count in experiment [1] was 570. Besides, the inhibition is -0.4% (inactive) in experiment [1], -59.6% (inactive) in experiment [3], 10.8% (inactive) in experiment [7] and 9.74% (inactive) in experiment [8]. Besides, the inhibition of aggregation in experiment [2] was -19.4% (inactive). For the same molecule, the nuclei count in experiment [2] came out at 101%; in experiment [3], 98.6%. For the same molecule, the fluorescence slope is -0.4 (inactive) in experiment [4] and 0.00556 (inactive) in experiment [6]. Further, in experiment [5], the NADPH fluorescence slope was 4.2e-05 (inactive).

For `CCCCNC(=O)c1c(C)cc(=O)oc1C`, in experiment [1], the cell count was determined as 541. In addition, the inhibition is -21.8% (inactive) in experiment [1], -29% (inactive) in experiment [3], 18.4% (inactive) in experiment [7] and 14% (inactive) in experiment [8]. Moreover, the inhibition of aggregation in experiment [2] is -12.9% (inactive). Further, the figures for the nuclei count in experiment [2] and in experiment [3] were 141% and 106%, respectively. The results for the fluorescence slope in experiment [4] and in experiment [6] were -0.531 (inactive) and 0.0056 (inactive), respectively. Moreover, the NADPH fluorescence slope in experiment [5] is -2.1e-05 (inactive).

Turning to `CCCn1c(NCc2cc(C)ccc2O)nc2ccccc21`, the cell count in experiment [1] was 369. The inhibition in experiment [1] is 1.4% (inactive); in experiment [3] it was -16.5% (inactive); in experiment [7] it was 18.7% (inactive); in experiment [8], 19.5% (inactive). Also, the inhibition of aggregation in experiment [2] was 4.3% (inactive). Besides, the nuclei count in experiment [2] is 82.1%; in experiment [3], 49.2%. The figures for the fluorescence slope in experiment [4] and in experiment [6] were -0.522 (inactive) and 0.00499 (inactive), respectively. Moreover, the NADPH fluorescence slope in experiment [5] is 6.3e-06 (inactive).

Regarding `CCOC(=O)CC(NS(=O)(=O)c1ccc(NC(C)=O)cc1)c1ccc(OCC)cc1` (centres undefined), in experiment [1], the cell count was 376. Further, the inhibition is 9.9% (inactive) in experiment [1], -101% (inactive) in experiment [3], 14% (inactive) in experiment [7] and 17.3% (inactive) in experiment [8]. Moreover, the inhibition of aggregation in experiment [2] was -7.9% (inactive). Besides, the nuclei count in experiment [2] is 95.7%; in experiment [3], 126%. Moreover, the fluorescence slope was -0.588 (inactive) in experiment [4] and 0.00588 (inactive) in experiment [6]. In experiment [5], the NADPH fluorescence slope is 3.6e-06 (inactive).

Consider `C=CCOc1nc(N2CCCC2)nc(N2CCCC2)n1`, for which, in experiment [1], the cell count worked out at 579. Also, the inhibition is -7.6% (inactive) in experiment [1], 23.8% (inactive) in experiment [3], 10.7% (inactive) in experiment [7] and 14.3% (inactive) in experiment [8]. Also, the inhibition of aggregation in experiment [2] is 4.8% (inactive). The nuclei count in experiment [2] amounted to 109%; in experiment [3] it was 84.1%. In addition, the fluorescence slope in experiment [4] was -0.551 (inactive); in experiment [6], 0.00552 (inactive). Moreover, in experiment [5], the NADPH fluorescence slope was -8.3e-05 (inactive).

Regarding `CCn1cc(C(=O)Nc2cc3c(cc2NC(C)=O)OCCO3)c(=O)c2ccc(C)nc21`, the cell count in experiment [1] stood at 315. For the same molecule, the inhibition in experiment [1] was 5.7% (inactive); in experiment [3] it was -39.4% (inactive); in experiment [7] it was 18.1% (inactive); in experiment [8], 16.9% (inactive). The inhibition of aggregation in experiment [2] is -17.4% (inactive). Also, the nuclei count in experiment [2] is 114%; in experiment [3] it was 115%. For the same molecule, the fluorescence slope is -0.49 (inactive) in experiment [4] and 0.00463 (inactive) in experiment [6]. In addition, the NADPH fluorescence slope in experiment [5] is -0.000144 (active).

Turning to `CCC(C)(C)n1nnnc1C(c1ccccc1OC)N1CCSCC1` (centres undefined), in experiment [1], the cell count was 252. Further, the inhibition is -16.3% (inactive) in experiment [1], 32.4% (inactive) in experiment [3], 6.1% (inactive) in experiment [7] and 23.7% (inactive) in experiment [8]. Also, in experiment [2], the inhibition of aggregation is 6.6% (inactive). Moreover, the figures for the nuclei count in experiment [2] and in experiment [3] were 106% and 53.7%, respectively. The fluorescence slope is -0.555 (inactive) in experiment [4] and 0.00476 (inactive) in experiment [6]. Further, the NADPH fluorescence slope in experiment [5] is -4.3e-05 (inactive).

`Cc1ccc(CNC(=O)CSc2n[nH]c(N)n2)cc1`: in experiment [1], the cell count is 498. The inhibition in experiment [1] is -7.2% (inactive); in experiment [3], -21.8% (inactive); in experiment [7] it was 15.9% (inactive); in experiment [8], 20.6% (inactive). Moreover, the inhibition of aggregation in experiment [2] is 20% (inactive). Moreover, the nuclei count in experiment [2] is 44.8%; in experiment [3], 136%. Besides, the fluorescence slope in experiment [4] was -0.579 (inactive); in experiment [6] it was 0.00347 (inactive). In addition, the NADPH fluorescence slope in experiment [5] is -6.4e-05 (inactive).
